Assay outcomes: PubChem BioAssay, Johns Hopkins Ion Channel Center
MrgX1 antagonist – human MrgX1 receptor antagonism, primary screen | Q96LB2 | MRGX1-HEK293 calcium flux, Fluo-4, BAM8-22 antagonism; active compounds read low | B-score at 10 µM | 310,000 compounds, 1.3% hits;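 active means calcium-response B-score plate-corrected more than 3 library SD below zero, starting fluorescence within 5 deviations, no agonist response on first addition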;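 further: peak minus trough fluorescence over baseline after final BAM8-22 challenge near maximal dose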
Target sequence (Q96LB2 whole entry, looked up): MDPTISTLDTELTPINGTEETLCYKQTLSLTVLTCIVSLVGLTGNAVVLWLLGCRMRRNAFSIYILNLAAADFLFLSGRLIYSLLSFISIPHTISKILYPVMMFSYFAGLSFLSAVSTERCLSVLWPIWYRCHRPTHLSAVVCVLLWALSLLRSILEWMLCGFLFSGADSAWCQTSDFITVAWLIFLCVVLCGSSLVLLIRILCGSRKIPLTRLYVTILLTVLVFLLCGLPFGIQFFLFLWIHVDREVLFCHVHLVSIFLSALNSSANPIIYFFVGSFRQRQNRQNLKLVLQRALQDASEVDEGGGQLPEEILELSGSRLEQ
MrgX1 allo act – allosterically activates human MrgX1 receptor signaling; 310,000 compounds, 0.63% hits; B-score at 10 µM; AID 588675; MrgX1-HEK293, Fluo-4 calcium flux, FDSS; active compounds read high; Q96LB2;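 active means plate-corrected calcium response at least 3 library SD above typical, normal starting fluorescence, not activating the receptor alone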;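 further: compound read alongside a low EC10 to EC30 dose of BAM8-22 agonist; peak minus trough fluorescence over baseline measured at the second addition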
RGS4 pot – potentiators or activators of RGS4; HEK293 M3R/inducible RGS4, carbachol calcium flux Fluo4; active compounds read low; B-score at 10 µM; 310,000 compounds, 0.92% hits;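 active means B-score of the integrated calcium signal more than 4 SD below the library mean, with starting fluorescence not abnormally high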;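 further: negative B-score means reduced calcium response which marks RGS4 activation or potentiation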
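Test system: HEK293 cells with stable M3R and inducible RGS4; also added: carbachol at ECmax as muscarinic agonist stimulus; schedule: dye loading 30 min 37 °C, buffer rest 30 min RT; technique: kinetic calcium fluorescence imaging with Fluo4-AM dye, 2 µM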
RGS4 block – inhibitors of human RGS4; B-score at 10 µM; 310,000 compounds, 0.45% hits; HEK293 M3R/RGS4 inducible, Fluo-4 calcium flux; active compounds read high; triggered by carbachol at its EC20;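 active means B-score, a plate-corrected calcium signal, over three deviations above library mean, with baseline fluorescence within five deviations of library mean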;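 further: RGS4 expression induced by doxycycline in cells with stable M3 receptor; B-score is computed from the integrated fluorescence ratio over baseline after carbachol; higher B-score means a larger calcium signal and so more RGS4 inhibition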
Target sequence (P49798 whole entry, looked up): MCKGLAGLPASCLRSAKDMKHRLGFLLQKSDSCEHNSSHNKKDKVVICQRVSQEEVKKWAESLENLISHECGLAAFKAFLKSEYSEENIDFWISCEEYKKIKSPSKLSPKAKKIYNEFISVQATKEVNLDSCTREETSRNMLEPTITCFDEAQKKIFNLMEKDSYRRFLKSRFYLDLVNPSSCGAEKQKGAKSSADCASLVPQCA
MrgX1 agonist – agonists of human MrgX1 receptor | Q96LB2 | MrgX1-HEK293 cells, Fluo-4 calcium fluorescence, agonist mode; active compounds read high | B-score at 10 µM | 310,000 compounds, 0.44% hits | AID 588627;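 active means calcium response B-score plate-corrected fluorescence ratio at least 3 library SD, with starting fluorescence B-score inside 5 SD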
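Material: MrgX1-expressing HEK293 cells; input: 15,000 cells per well; doses: test compound given as first of three sequential additions; schedule: overnight plating before 1 h dye loading; technique: Fluo-4 NW calcium-flux fluorescence, kinetic read; evaluation: baseline-normalised fluorescence change ratio, B-scored; control set: plate-wise positive and negative controls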
RGS4 act valid – RGS4 activation, validation assay. shares compounds with RGS4 pot. HEK293 M3R/RGS4 inducible, carbachol calcium flux Fluo4. inhibition, % at 10 µM. 1,100 compounds, 89% hits;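 active means inhibition above 3 SD of the buffer control wells, cut at about 41% in these data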;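 further: signal is the integrated peak-minus-minimum Fluo4 fluorescence over baseline ratio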
RGS4 act ctr – RGS4 activator counter-screen hit in non-induced cells | AID 602283 | 1,100 compounds, 82% hits | inhibition, % at 10 µM | HEK293 M3R non-induced RGS4, Fluo4 calcium flux; after carbachol challenge at its EC90 | shares compounds with RGS4 pot;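 active means inhibition exceeding 3 SD of buffer-only control wells, cut at about 26% in these data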;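 further: percent drop in integrated peak-minus-baseline over baseline Fluo4 ratio after carbachol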
Numbers without * were called inactive; i = inactive; . = not tested or not shown. Sampled rows, rich in hits. Any-hit rate of the full collection: about 3.5%.

SMILES	MrgX1 antagonist	MrgX1 allo act	RGS4 pot	RGS4 block	MrgX1 agonist	RGS4 act valid	RGS4 act ctr
COc1ccc(-c2nc(-c3ccc(O)cc3O)cs2)cc1OC	.	.	-11.4*	i	.	78.0*	50.8*
COc1ccccc1C(=O)NCC(c1cccs1)N1CCc2ccccc21 (configuration not stated)	i	i	-7.77*	i	i	61.5*	36.3*
CC(=O)Nc1ccc(-c2csc(NC(=O)C3=COCCO3)n2)cc1	i	i	i	i	i	.	.
CC(=O)N1c2ccccc2C(C)CC12CCCCC2 (configuration not stated)	i	i	-7.79*	i	i	85.5*	37.3*
Cc1[nH]c2ccccc2c1Cc1n[nH]c(=S)n1C	i	i	-8.19*	i	i	0.0	0.0
Cc1ccc2nc(Cl)c3cc(C(=O)NCCCN4CCCC4)sc3c2c1	i	i	-7.63*	i	i	65.0*	40.3*
CCOC(=O)c1ccc(Nc2cc(C)nc(-c3ccccc3O)n2)cc1	i	i	-8.26*	i	i	89.5*	65.8*
CCN(CC(=O)Nc1ccccc1C(F)(F)F)C(=O)C1CC(=O)N(Cc2ccccc2)C1 (configuration not stated)	i	i	i	i	i	.	.
Oc1[nH]c2ccc(Br)cc2c1N=Nc1ccc(C(F)(F)F)cn1	i	i	i	i	i	.	.
Cc1ccccc1OCCn1cc(C=O)c2ccccc21	i	i	i	i	i	.	.
Cc1cc(Cl)c2oc(C(=O)N(C)CC3CCOCC3)c(C)c2c1	i	i	i	i	i	.	.
COc1cccc(NC(=O)CN(C)C(=O)c2cc(-c3cccc(Br)c3)nc3ccccc23)c1	i	i	-9.46*	i	i	84.5*	27.8*
CCOC(=O)c1cc2cc(OCc3ccccc3)ccc2nc1C	i	i	-10.6*	i	i	78.0*	76.3*
CCOC(=O)c1cc(C)nc(N2CCCCC2)c1C#N	i	i	-11.3*	i	i	0.0	0.0
COc1ccccc1CCNC(=O)C(=O)NCC1CCCN1S(=O)(=O)c1ccccc1 (configuration not stated)	-4.52*	i	-10.9*	i	i	79.5*	83.8*
CCCCCCCCN1[C@@H](CC(=O)OC)c2cc(F)ccc2S1(=O)=O	i	i	i	i	i	.	.
CCOC(=O)c1cc2sc(C)cc2n1CCCN1C(=O)c2ccccc2C1=O	i	i	-7.78*	i	i	90.0*	42.3*
COc1ccc(N2C(=O)CSC2c2cccc(OC)c2OC)cc1 (configuration not stated)	i	i	-11.3*	i	i	85.5*	46.3*
Cc1nc2ccc(Br)cc2c2c1CC(CBr)O2 (configuration not stated)	i	i	-8.08*	i	i	64.5*	83.8*
CCN(CC)S(=O)(=O)c1cccc(NC(=O)CC2CCCC2)c1	i	i	i	i	i	.	.
CCCc1nc2ccccc2c(C(=O)OCC(=O)Nc2cccc(S(=O)(=O)N3CCOCC3)c2)c1CC	i	i	-8.86*	i	i	91.5*	91.8*
CCOC(=O)c1c(OCC)[nH]c2ccc(O)cc12	i	i	i	i	i	.	.
O=S(=O)(c1ccc(Cl)cc1)N1CCCC(C(F)(F)F)C1 (configuration not stated)	i	i	i	i	i	.	.
O=S(=O)(c1ccc(N2CC=C(c3ccccc3)CC2)nc1)N1CCCC1	i	i	-9.32*	i	i	54.5*	0.0
Cc1cc(-c2nnc(CCC(=O)NCCc3ccccc3F)o2)no1	i	i	i	i	i	.	.
SMILES	MrgX1 antagonist	MrgX1 allo act	RGS4 pot	RGS4 block	MrgX1 agonist	RGS4 act valid	RGS4 act ctr
CCN(CC)CC#CC(O)(c1ccccc1)c1ccccc1	i	i	-12.6*	i	i	93.5*	91.8*
COc1ccc2c(c1)sc(N)[n+]2Cc1cc(C)cc2cccnc12	i	i	i	i	i	.	.
CCOc1ccc2c(c1)sc(N)[n+]2Cc1cc(C)cc2cccnc12	i	i	-10.8*	i	i	89.5*	45.8*
S=C(NCCN(C1CCCCC1)C1CCCC1)Nc1cccc(Cl)c1	i	i	-7.92*	i	i	62.0*	83.8*
CCOC(=O)CSc1nnc(CNc2ccc(Cl)cc2)n1-c1ccccc1	i	i	i	i	i	.	.
S=c1[nH]nc(-c2ccccc2Cl)n1/N=C/C=C/c1ccco1	i	i	-8.18*	i	i	94.5*	88.8*
CN1CCN(C2=Cc3ccccc3Sc3cc(F)ccc32)CC1	i	8.19*	-12.1*	i	i	92.0*	94.3*
CN(C)CCC#CC(O)(c1ccccc1)c1ccccc1	i	i	-9.9*	i	i	87.5*	46.8*
COc1ccc2c(c1)C(C)(CCN)C(=O)N2C (configuration not stated)	i	i	i	i	i	.	.
Cc1cccc(OCC(=O)NC2CCCC2)c1	i	i	i	i	i	.	.
CCN(CC)CCCCCCCCOC(=O)c1cc(OC)c(OC)c(OC)c1	i	i	.	.	i	.	.
C/C(=N/Nc1ccc([N+](=O)[O-])cc1)c1ccc(C)cc1C	i	i	i	i	i	.	.
S=c1[nH]nc(-c2n[nH]c3c2CCC3)n1/N=C/C=C/c1ccco1	i	i	-9.08*	i	i	89.0*	57.8*
CSc1nc2sc3c(c2c(=O)n1C1CCCCC1)CCN(C)C3	i	i	i	i	i	.	.
Cc1cc(C)c2c(CN3CCN(Cc4ccc5c(c4)OCO5)CC3)cc(=O)oc2c1	i	i	-8.68*	i	i	91.0*	51.8*
CCOc1ccc(/C=C/C(=O)N(CC)CC(=O)Nc2ccc3c(c2)OCCO3)cc1OCC	i	i	i	i	i	.	.
CN1/C(=C\C(=O)Nc2ccc(Br)cc2)C(C)(C)c2ccccc21	i	i	-9.16*	i	i	92.0*	96.3*
Cc1ccccc1OCC(=O)Nc1ccccc1N1CCCCC1	i	i	i	i	i	.	.
